Measurements: ChEMBL document CHEMBL2062453, “Lead optimization through VLAK protocol: new annelated pyrrolo-pyrimidine derivatives as antitumor agents” (2012)

Columns and labels:
Assay type in all cases: functional
OVCAR-8 = assay: Cytotoxicity against human OVCAR8 cells after 48 hrs by SRB assay; conditions: OVCAR-8, 48 h; for TGI: read-out: pTGI (converted)
Summary of the method: (§1)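 Five-dose screen, 10-fold or ½-log dilutions, compound stock in DMSO. Cells were in RPMI 1640 with 5% FBS and 2 mM glutamine at 5000–40,000 cells/well, preincubated 24 h, 37 °C, 5% CO₂, with a time-zero plate TCA-fixed. After 48 h drug exposure, cells were TCA-fixed and stained with 0.4% SRB, read at 515 nm. GI50, TGI and LC50 were derived from time-zero, control and test absorbances.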

HOP-62 = assay: Cytotoxicity against human HOP62 cells after 48 hrs by SRB assay; conditions: HOP-62, 48 h; for TGI: read-out: pTGI (converted)
Summary of the method: (§2)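 NCI 60-cell five-dose screen. Cells grown in RPMI 1640 with 5% FBS and 2 mM glutamine, plated at 5000–40,000 cells/well, and preincubated 24 h at 37 °C in 5% CO2. Time-zero plates fixed with TCA. Five serial dilutions of DMSO stock added, then 48 h exposure. TCA fixation, 0.4% SRB staining, absorbance read at 515 nm. GI50 from [(Ti−Tz)/(C−Tz)]×100 = 50.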

NCI-H226 = assay: Cytotoxicity against human NCI-H226 cells after 48 hrs by SRB assay; conditions: NCI-H226, 48 h; for TGI: read-out: pTGI (converted); summary of the method: as §1
MOLT-4 = assay: Cytotoxicity against human MOLT4 cells after 48 hrs by SRB assay; conditions: MOLT-4, 48 h; for TGI: read-out: pTGI (converted); summary of the method: as §1
Hs-578T = assay: Cytotoxicity against human Hs578T cells after 48 hrs by SRB assay; conditions: for TGI: read-out: pTGI (converted); summary of the method: as §2
SNB-75 = assay: Cytotoxicity against human SNB75 cells after 48 hrs by SRB assay; conditions: SNB-75, 48 h; for TGI: read-out: pTGI (converted); summary of the method: as §1
HOP-92 = assay: Cytotoxicity against human HOP92 cells after 48 hrs by SRB assay; conditions: HOP-92, 48 h
Summary of the method: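 NCI 60-line five-dose screen. Cells are grown in RPMI 1640 with 5% FBS and 2 mM glutamine, plated at 5000–40,000 cells/well, and preincubated 24 h at 37 °C in 5% CO2. Compound is dissolved in DMSO and given at five concentrations (10-fold or ½-log dilutions) for 48 h. Cells are TCA-fixed (HL-60(TB), suspension: 16% final; HOP92, adherent: 10% final), SRB-stained and read at 515 nm. GI50 comes from [(Ti−Tz)/(C−Tz)]×100 = 50.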

NCI-H460 = assay: Cytotoxicity against human NCI-H460 cells after 48 hrs by SRB assay; conditions: NCI-H460, 48 h; for TGI: read-out: pTGI (converted); summary of the method: as §1
SK-MEL-2 = assay: Cytotoxicity against human SK-MEL-2 cells after 48 hrs by SRB assay; conditions: SK-MEL-2, 48 h; for TGI: read-out: pTGI (converted); summary of the method: as §1
EKVX = assay: Cytotoxicity against human EKVX cells after 48 hrs by SRB assay; conditions: for TGI: read-out: pTGI (converted); summary of the method: as §2
SF-539 = assay: Cytotoxicity against human SF539 cells after 48 hrs by SRB assay; conditions: SF-539, 48 h; for TGI: read-out: pTGI (converted); summary of the method: as §1
RXF 393 = assay: Cytotoxicity against human RXF393 cells after 48 hrs by SRB assay; conditions: RXF 393, 48 h; for TGI: read-out: pTGI (converted); summary of the method: as §1
SN12C = assay: Cytotoxicity against human SN12C cells after 48 hrs by SRB assay; conditions: for TGI: read-out: pTGI (converted); summary of the method: as §1
LOX IMVI = assay: Cytotoxicity against human LOXIMVI cells after 48 hrs by SRB assay; conditions: for TGI: read-out: pTGI (converted); summary of the method: as §2
MCF7 = assay: Cytotoxicity against human MCF7 cells after 48 hrs by SRB assay; conditions: MCF7, 48 h; for TGI: read-out: pTGI (converted); summary of the method: as §2
MDA-MB-435 = assay: Cytotoxicity against human MDA-MB-435 cells after 48 hrs by SRB assay; conditions: MDA-MB-435, 48 h; for TGI: read-out: pTGI (converted); summary of the method: as §2
RPMI-8226 = assay: Cytotoxicity against human RPMI8226 cells after 48 hrs by SRB assay; conditions: RPMI-8226, 48 h; for TGI: read-out: pTGI (converted); summary of the method: as §1
A498 = assay: Cytotoxicity against human A498 cells after 48 hrs by SRB assay; conditions: A498, 48 h; for TGI: read-out: pTGI (converted); summary of the method: as §2
UO-31 = assay: Cytotoxicity against human UO31 cells after 48 hrs by SRB assay; conditions: UO-31, 48 h; for TGI: read-out: pTGI (converted)
Summary of the method: (§3)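 NCI 60-panel five-dose screen. Cells in RPMI 1640 with 5% FBS and 2 mM glutamine, plated at 5000–40,000 cells/well and preincubated 24 h at 37 °C under 5% CO2. Five 10-fold or half-log dilutions were added from a DMSO stock for 48 h. Cells were TCA-fixed (SR settled cells: 16% final), SRB-stained and read at 515 nm. GI50 was taken where (Ti−Tz)/(C−Tz)×100 = 50.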

PC-3 = assay: Cytotoxicity against human PC3 cells after 48 hrs by SRB assay; conditions: PC-3, 48 h; for TGI: read-out: pTGI (converted); summary of the method: as §1
HT-29 = assay: Cytotoxicity against human HT-29 cells after 48 hrs by SRB assay; conditions: HT-29, 48 h; for TGI: read-out: pTGI (converted); summary of the method: as §2
DU-145 = assay: Cytotoxicity against human DU145 cells after 48 hrs by SRB assay; conditions: DU-145, 48 h; for TGI: read-out: pTGI (converted); summary of the method: as §2
ACHN = assay: Cytotoxicity against human ACHN cells after 48 hrs by SRB assay; conditions: for CC50: read-out: pLC50 (the source's name) (converted); for TGI: read-out: pTGI (converted); summary of the method: as §2
T47D = assay: Cytotoxicity against human T47D cells after 48 hrs by SRB assay; conditions: for TGI: read-out: pTGI (converted); summary of the method: as §3
NCI-H322M = assay: Cytotoxicity against human NCI-H322M cells after 48 hrs by SRB assay; conditions: for TGI: read-out: pTGI (converted); summary of the method: as §1
HCT-116 = assay: Cytotoxicity against human HCT116 cells after 48 hrs by SRB assay; conditions: HCT-116, 48 h; for TGI: read-out: pTGI (converted); summary of the method: as §2

CSC1=Nc2c(c(C)c(-c3ccccc3)n2CCCCl)C2=NC(=O)CN12
GI50 (OVCAR-8): 16.2 µM
LC50 (OVCAR-8): > 100 µM
TGI (OVCAR-8): 72.4 µM
GI50 (HOP-62): 11 µM
LC50 (HOP-62): > 100 µM
TGI (HOP-62): 63.1 µM
GI50 (NCI-H226): 11 µM
LC50 (NCI-H226): 81.3 µM
TGI (NCI-H226): 29.5 µM
GI50 (MOLT-4): 3.89 µM
LC50 (MOLT-4): > 100 µM
TGI (MOLT-4): > 100 µM
GI50 (Hs-578T): 6.31 µM
LC50 (Hs-578T): > 100 µM
TGI (Hs-578T): 34.7 µM
GI50 (SNB-75): 2.82 µM
LC50 (SNB-75): 67.6 µM
TGI (SNB-75): 11.7 µM
GI50 (HOP-92): 11.5 µM
LC50 (HOP-92): > 100 µM
TGI (HOP-92; read-out: pTGI (converted)): 37.2 µM
GI50 (NCI-H460): 3.72 µM
LC50 (NCI-H460): 56.2 µM
TGI (NCI-H460): 15.1 µM
GI50 (SK-MEL-2): 10.5 µM
LC50 (SK-MEL-2): 74.1 µM
TGI (SK-MEL-2): 27.5 µM
GI50 (EKVX): 6.92 µM
LC50 (EKVX): > 100 µM
TGI (EKVX): 30.9 µM
GI50 (SF-539): 3.39 µM
LC50 (SF-539): 39.8 µM
TGI (SF-539): 14.1 µM
GI50 (RXF 393): 11.2 µM
LC50 (RXF 393): 79.4 µM
TGI (RXF 393): 29.5 µM
GI50 (SN12C): 6.31 µM
LC50 (SN12C): > 100 µM
TGI (SN12C): 38.9 µM
GI50 (LOX IMVI): 4.17 µM
LC50 (LOX IMVI): 50.1 µM
TGI (LOX IMVI): 17.4 µM
GI50 (MCF7): 3.39 µM
LC50 (MCF7): 77.6 µM
TGI (MCF7): 16.6 µM
GI50 (MDA-MB-435): 2.04 µM
LC50 (MDA-MB-435): 17.4 µM
TGI (MDA-MB-435): 4.68 µM
GI50 (RPMI-8226): 3.72 µM
LC50 (RPMI-8226): > 100 µM
TGI (RPMI-8226): 66.1 µM
GI50 (A498): 3.89 µM
LC50 (A498): 53.7 µM
TGI (A498): 15.1 µM
GI50 (UO-31): 10.5 µM
LC50 (UO-31): 77.6 µM
TGI (UO-31): 28.8 µM
GI50 (PC-3): 8.71 µM
LC50 (PC-3): > 100 µM
TGI (PC-3): > 100 µM
GI50 (HT-29): 3.89 µM
LC50 (HT-29): > 100 µM
TGI (HT-29): 19.5 µM
GI50 (DU-145): 11.5 µM
LC50 (DU-145): 61.7 µM
TGI (DU-145): 26.9 µM
GI50 (ACHN): 9.55 µM
CC50 (ACHN): > 100 µM
TGI (ACHN): 38 µM
GI50 (T47D): 2.63 µM
LC50 (T47D): 95.5 µM
TGI (T47D): 11 µM
GI50 (NCI-H322M): 9.77 µM
LC50 (NCI-H322M): 58.9 µM
TGI (NCI-H322M): 24.5 µM
GI50 (HCT-116): 3.16 µM
LC50 (HCT-116): > 100 µM
TGI (HCT-116): 47.9 µM

CSC1=Nc2c(c(C)c(-c3ccccc3)n2CCCN2CCCCC2)C2=NC(=O)CC(C)N12 (centres undefined)
GI50 (OVCAR-8): 3.72 µM
LC50 (OVCAR-8): > 100 µM
TGI (OVCAR-8): 30.9 µM
GI50 (HOP-62): 3.16 µM
LC50 (HOP-62): > 100 µM
TGI (HOP-62): 26.3 µM
GI50 (NCI-H226): 3.55 µM
LC50 (NCI-H226): > 100 µM
TGI (NCI-H226): > 100 µM
GI50 (MOLT-4): 2 µM
LC50 (MOLT-4): 20.4 µM
TGI (MOLT-4): 5.13 µM
GI50 (Hs-578T): 2.29 µM
LC50 (Hs-578T): 97.7 µM
TGI (Hs-578T): 7.94 µM
GI50 (SNB-75): 2.69 µM
LC50 (SNB-75): > 100 µM
TGI (SNB-75): 21.9 µM
LC50 (HOP-92): > 100 µM
GI50 (NCI-H460): 3.24 µM
LC50 (NCI-H460): 67.6 µM
TGI (NCI-H460): 12 µM
GI50 (SK-MEL-2): 2.14 µM
LC50 (SK-MEL-2): 20.9 µM
TGI (SK-MEL-2): 5.25 µM
GI50 (EKVX): 3.02 µM
LC50 (EKVX): > 100 µM
TGI (EKVX): 20 µM
GI50 (SF-539): 6.46 µM
LC50 (SF-539): > 100 µM
TGI (SF-539): 87.1 µM
GI50 (RXF 393): 1.51 µM
LC50 (RXF 393): 25.1 µM
TGI (RXF 393): 4.68 µM
GI50 (SN12C): 2.29 µM
LC50 (SN12C): > 100 µM
TGI (SN12C): 10.7 µM
GI50 (LOX IMVI): 3.02 µM
LC50 (LOX IMVI): 35.5 µM
TGI (LOX IMVI): 12.9 µM
GI50 (MCF7): 2.88 µM
LC50 (MCF7): 61.7 µM
TGI (MCF7): 11.2 µM
GI50 (MDA-MB-435): 2.88 µM
LC50 (MDA-MB-435): 58.9 µM
TGI (MDA-MB-435): 10.5 µM
GI50 (RPMI-8226): 0.166 µM
LC50 (RPMI-8226): 4.27 µM
TGI (RPMI-8226): 1.2 µM
GI50 (A498): 3.16 µM
LC50 (A498): > 100 µM
TGI (A498): 9.12 µM
GI50 (UO-31): 5.01 µM
LC50 (UO-31): 75.9 µM
TGI (UO-31): 24 µM
GI50 (PC-3): 1.38 µM
LC50 (PC-3): 9.12 µM
TGI (PC-3): 3.55 µM
GI50 (HT-29): 1.62 µM
LC50 (HT-29): > 100 µM
TGI (HT-29): 7.24 µM
GI50 (DU-145): 3.39 µM
LC50 (DU-145): > 100 µM
TGI (DU-145): 27.5 µM
GI50 (ACHN): 3.02 µM
CC50 (ACHN): > 100 µM
TGI (ACHN): 22.4 µM
GI50 (T47D): 2 µM
LC50 (T47D): > 100 µM
TGI (T47D): 7.59 µM
GI50 (NCI-H322M): 6.17 µM
LC50 (NCI-H322M): > 100 µM
TGI (NCI-H322M): 89.1 µM
GI50 (HCT-116): 2.4 µM
LC50 (HCT-116): > 100 µM
TGI (HCT-116): > 100 µM
